Published values collected from several papers.
Each line is one published result; the experiments were not run side by side.
Target: Receptor-interacting serine/threonine-protein kinase 2 (RIPK2, Homo sapiens, UniProt O43353)

SMILES | effect on | action | technique | tested at | measurement | result
FC(F)(F)Oc1cccc(-c2cnc3ccc(-c4ccncc4)nn23)c1 | enzyme activity | inhibitor | radiometric | 1 µM | activity vs control | 32%
C[C@H](c1ccc(F)cc1)N(Cc1cccc(C(=O)O)c1)C(=O)c1cnc2ccccc2c1 | cell-free assay |  | competition with immobilised ligand | 1 µM | remaining binding | 82%
Nc1ncnc2occ(-c3ccc(NC(=O)Nc4cc(C(F)(F)F)ccc4F)cc3)c12 | cell-free assay | inhibitor |  | 20 µM | remaining signal | 4.2%
CCN(CC)c1ccc(C2=NNC(=O)CC2C)cc1[N+](=O)[O-] (centres unmarked) | enzyme activity | inhibitor |  | 10 µM | remaining activity | 91%
C[C@@H]1CCN(C(=O)CC#N)C[C@@H]1N(C)c1ncnc2[nH]ccc12 | cell-free assay | inhibitor |  | 0.5 µM | remaining signal | 113%
Cn1cnc(Br)c1C1=CN(c2ncnc3[nH]cnc23)CCS1 | enzyme activity | inhibitor | radiometric | 2 µM | inhibition | 34%
Cc1ccc(C(=O)Nc2ccc(CN3CCN(C)CC3)c(C(F)(F)F)c2)cc1C#Cc1cnc2cccnn12 | enzyme activity | inhibitor |  | 23.5 nM | remaining activity | 43%
COc1ccc2c(c1)O[C@H](c1ccc(OC)c(OC)c1)C[C@@H]2NC(=O)C1(c2ccc3c(c2)OC(F)(F)O3)CC1 | cell-free assay |  | competition with immobilised ligand | 1 µM | remaining binding | 100%
CNC(=O)c1cc2c(Oc3ccc(NC(=O)C4(C(=O)Nc5ccc(F)cc5)CC4)cc3)ccnc2cc1OC | enzyme activity | inhibitor | radiometric | 1 µM | inhibition | 74%
CCS(=O)(=O)c1cc2cc(C[C@](O)(CC(C)(C)c3ccc(F)cc3C(N)=O)C(F)(F)F)[nH]c2cn1 | cell-free assay |  | competition with immobilised ligand | 1 µM | remaining binding | 67%
CNCc1ccc(-c2cc(-c3nc(-c4ccc(S(=O)(=O)C(C)C)cc4)cnc3N)on2)cc1 | enzyme activity | inhibitor |  | 2 µM | inhibition | 26%
CCCOc1ccc([C@H]2[C@H](C(=O)O)[C@@H](c3ccc4c(c3)OCO4)CN2CC(=O)Nc2c(CC)cccc2CC)cc1 | cell-free assay |  | competition with immobilised ligand | 1 µM | remaining binding | 100%
COc1cc(Nc2cnc(C#N)c(O[C@H](C)CN(C)C)n2)ncc1-c1cnn(C)c1 | enzyme activity | inhibitor | radiometric | 10 µM | remaining activity | 71%
N#CCCc1ccc2c(c1)-c1[nH]c3ccc([N+](=O)[O-])cc3c1CC(=O)N2 | cell-free assay |  |  | 0.5 µM | remaining signal | 21.5%
CCN(CC)CCNC(=O)c1c(C)[nH]c(/C=C2\C(=O)Nc3ccc(F)cc32)c1C | enzyme activity | inhibitor |  | 10 µM | inhibition | 24%
O=C1Nc2ccc(Cl)cc2C1=Cc1cc(Cl)c(O)c(Cl)c1 | cell-free assay |  |  | 0.5 µM | remaining signal | 50.2%
CNCc1ccccc1-c1csc([C@@H](C)Nc2nc(C)nc3cc(OC)c(OC)cc23)c1 | cell-free assay |  | competition with immobilised ligand | 1 µM | remaining binding | 100%
Cc1sc(C(=O)NC2COC2)cc1-n1cc(NC(=O)Nc2c(F)cccc2Cl)cn1 | enzyme activity | inhibitor |  | 10 µM | remaining activity | 89.3%
CC(C)(C)c1nc(-c2cccc(NS(=O)(=O)c3c(F)cccc3F)c2F)c(-c2ccnc(N)n2)s1 | enzyme activity | inhibitor | radiometric | 1 µM | remaining activity | 5%
COc1cc(Cl)c(C(=O)N[C@@H](CN[C@H]2CC[C@@H](N)CC2)Cc2ccc(C#N)cc2)cc1-c1ccc(CN[C@H](C)c2ccc(C)cc2)o1 | enzyme activity | inhibitor |  | 1 µM | remaining activity | 100%
O=C1NC(=O)c2cc(Nc3ccc(F)cc3)c(Nc3ccc(F)cc3)cc21 | cell-free assay |  |  | 0.5 µM | remaining signal | 95%
CC(C)(O)[C@H]1CC[C@H](Nc2ccc3ncc(-c4cccc(C(F)(F)F)c4)n3n2)CC1 | enzyme activity | inhibitor |  | 1 µM | remaining activity | 28.1%
NS(=O)(=O)c1cc(NC(=O)C2(c3ccccc3Cl)CC2)ccc1Oc1cccc(Cl)c1 | cell-free assay |  | competition with immobilised ligand | 1 µM | remaining binding | 93%
O=C(Nc1cnn(-c2csc(C(=O)NC3COC3)c2)c1)Nc1ccccc1Cl | enzyme activity | inhibitor |  | 5 µM | remaining activity | 120%
Oc1cccc(-c2nc(N3CCOCC3)c3oc4ncccc4c3n2)c1 | enzyme activity | inhibitor |  | 10 µM | remaining activity | 72%
O=C(O)[C@H]1[C@H](Cn2nnc3ccccc3c2=O)CC[C@@H]1C(=O)c1ccc(OCCC2CCOCC2)cc1 | cell-free assay |  | competition with immobilised ligand | 1 µM | remaining binding | 100%
CCCOc1ccc(OC)c(F)c1C(=O)c1ccc(C(=O)N[C@@H]2CNC[C@H]2NC(=O)c2ccc3[nH]ncc3c2)cc1 | enzyme activity | inhibitor |  | 10 µM | remaining activity | 91%
CC(=O)c1c(NS(C)(=O)=O)c2cc(-c3ccc(Cl)cc3)c(-c3ccc(Cl)cc3Cl)nc2n(C)c1=O | cell-free assay |  | competition with immobilised ligand | 1 µM | remaining binding | 96%
Cc1ccc(NC(=O)c2ccc(C)c(C(F)(F)F)c2)cc1C#Cc1nn(C2CCC(O)CC2)c2ncnc(N)c12 (centres unmarked) | cell-free assay |  |  | 10 µM | remaining signal | 21%
